pIC50: −log10 of the molar value. Each block holds one molecule with its values, some of them ahead of it.
What was measured:
RAW264.7 = test: Inhibition of nitric oxide production in LPS-activated mouse RAW264.7 cells; type: functional, cell-based; conditions: for pIC50: Mus musculus, RAW264.7, read-out: IC50
How it was run: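 LPS-activated RAW264.7 macrophages; compounds dissolved in DMSO and diluted in medium to a range of concentrations, top concentration 25 μM; NO production read as absorbance at 570 nm on a plate reader.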

MCF7 = test: Cytotoxicity against human MCF7 cells by MTT assay; type: functional, cell-based; conditions: for pIC50: Homo sapiens, MCF7, read-out: IC50
SMMC-7721 = test: Cytotoxicity against human SMMC7721 cells by MTT assay; type: functional, cell-based; conditions: for pIC50: Homo sapiens, SMMC-7721, read-out: IC50
[1] = Cytotoxicity against human BEAS2B cells by MTT assay; type: cell-based, BEAS-2B; conditions: for pIC50: Homo sapiens, BEAS-2B, read-out: IC50
SW480 = test: Cytotoxicity against human SW480 cells by MTT assay; type: functional, cell-based; conditions: for pIC50: Homo sapiens, SW480, read-out: IC50
HL-60 = test: Cytotoxicity against human HL60 cells by MTT assay; type: functional, cell-based; conditions: for pIC50: Homo sapiens, HL-60, read-out: IC50
A549 = test: Cytotoxicity against human A549 cells by MTT assay; type: functional, cell-based; conditions: for pIC50: Homo sapiens, A549, read-out: IC50

Structure (SMILES): CCOC(=O)CCc1cc2c3[n-]c4ccccc4c3cc[n+]2cc1C(=O)O
- pIC50 (RAW264.7): < 4.60

Structure (SMILES): [O-][n+]1c2c3cc4c(cn3ccc-2c2ccccc21)CCCC4
- IC50 (MCF7; mcf7): ND(Insoluble)
- IC50 (RAW264.7; raw264.7): ND(Insoluble)
- IC50 (SMMC-7721; smmc-7721): ND(Insoluble)
- IC50 ([1]; beas-2b): ND(Insoluble)
- IC50 (SW480; sw480): ND(Insoluble)
- IC50 (HL-60; hl-60): ND(Insoluble)
- IC50 (A549; a549): ND(Insoluble)

Structure (SMILES): COc1ccc2c(c1)N(OC)C(=O)[C@@]21C[C@@H]2NC[C@](O)(C(C)O)[C@@H]3C[C@H]1OC[C@H]23 (some centres not stated)
- pIC50 (RAW264.7): < 4.60

Structure (SMILES): COc1ccc2c(c1)N(OC)C(=O)[C@@]21C[C@@H]2NC=C(C=O)[C@@H]3C[C@H]1OC[C@H]23
- pIC50 (MCF7): < 5.00
- pIC50 (RAW264.7): < 4.60
- pIC50 (SMMC-7721): 5.14
- pIC50 [1]: < 5.00
- pIC50 (SW480): < 5.00
- pIC50 (HL-60): 5.07
- pIC50 (A549): 5.03

Now from value to molecule, other results behind:

- pIC50 (RAW264.7): < 4.60
Structure (SMILES): C[C@H](O)[C@@]12C[N+](C)([O-])[C@@H]3C[C@]14C(=Nc1ccccc14)[C@H]1C[C@@H]2[C@@H]3CO1 (some centres not stated)

- pIC50 (RAW264.7): < 4.60
Structure (SMILES): CC[C@@]1(O)CN[C@H]2C[C@@]3(C(=O)N(OC)c4ccccc43)[C@@H]3OC[C@H]2[C@H]1[C@@H]3O

- pIC50 (RAW264.7): < 4.60
Structure (SMILES): C=C[C@@]12C=N[C@H]3C[C@]14C(=Nc1ccccc14)[C@H]1C[C@@H]2[C@@H]3CO1
- pIC50 (MCF7): 5.03
- pIC50 (SMMC-7721): 5.28
- pIC50 [1]: 5.07
- pIC50 (SW480): 5.14
- pIC50 (HL-60): 5.34
- pIC50 (A549): 5.31

- pIC50 (RAW264.7): < 4.60
Structure (SMILES): C=C[C@]12[C@@H]3C[C@@H]4OC[C@@H]3[C@@H](C[C@]13C4=Nc1ccccc13)N(C)[C@H]2O

- pIC50 (RAW264.7): < 4.60
Structure (SMILES): C=C[C@]12[C@@H]3C[C@@H]4OC[C@@H]3[C@@H](C[C@]13C4=Nc1ccccc13)N(C)[C@@H]2O

— ChEMBL document CHEMBL3588808, “Koumine, Humantenine, and Yohimbane Alkaloids from Gelsemium elegans” (J Nat Prod, 2015)
